Consider 11 compounds from ChEMBL document CHEMBL1671785, “Synthesis, physical-chemical characterisation and biological evaluation of novel 2-amido-3-hydroxypyridin-4(1H)-ones: Iron chelators with the potential for treating Alzheimer's disease” (Bioorg Med Chem, 2011).

Data set [1] can be described thus: Association constant pKa of the compound. The format is physicochemical. In outline: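 Ligand pKa by automated potentiometric titration with spectral scans in 0.1 M KCl at 25 ± 0.1 °C. pH was raised or lowered in 0.1-unit steps with KOH or HCl, and readings were taken once pH drifted by <0.001 over 3 s. A 1 min equilibration was used at each step before analysis of the titration data.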

Data set [2] has as its system Glycine max. In words: Inhibition of soybean lipoxygenase at 100 uM after 15 mins.
Data set [3] concerns Glycine max. In words: Inhibition of soybean lipoxygenase at 10 uM after 15 mins. The essentials: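 Soybean lipoxygenase in 0.2 M borate buffer, pH 9, was pre-incubated 15 min with the compound (100 µM solution, 10 µM final in cuvette). The reaction was started with linoleic acid (1 mM). Linoleic hydroperoxide formation was followed at 234 nm for 10 min, and rates were computed using ε = 23600 M⁻¹ cm⁻¹.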

Data set [4] can be described thus: Lipophilicity, log D of the compound at pH 7.4. The format is physicochemical. To be noted: buffer. In outline:
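After centrifugal separation, the loss of aqueous-phase absorbance gives the octanol/buffer concentration ratio.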

The nature of data set [5]: Iron chelating activity of the compound. The format is functional. The essentials:
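Affinity is given as pM, the negative log of free Fe(III), at total metal 10⁻⁶ M and total ligand 10⁻⁵ M, pH 7.4. Stability constants come from automated potentiometric/spectrophotometric titration in 0.1 M KCl at 25 °C with 5 min equilibration per 0.1 pH step. Data analysed by pHab.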

A short description of data set [6]: Inhibition of soybean lipoxygenase after 15 mins. Also noted: species or system Glycine max.
The target of data set [7] is Tyrosine 3-monooxygenase (Rattus norvegicus) (UniProt P04177). In words: Inhibition of tyrosine hydroxylase in rat striata at 10 uM after 20 mins. In outline: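 Rat striatal homogenate (1:9 in 0.32 M sucrose, about 3 mg tissue) in 0.5 M potassium phosphate, pH 6.0, with m-hydroxybenzylhydrazine, 1 mM 6,7-dimethyltetrahydropterine and chelator (1–100 µM). The reaction is started with L-tyrosine (0.4 mM final) for 20 min at 37 °C. L-DOPA is extracted on alumina and quantified by HPLC against α-methyldopa. Triplicate; non-enzymatic background measured using 3-iodotyrosine.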

The subject of the next data set is Cortical neurone. In words: Neuroprotective activity against FeNTA-induced loss of synaptic integrity in rat cortical neurones assessed as damage to cell bodies at 30 uM by phase contrast microscopy. The format is functional.

Structures are written as SMILES. The source made the active and inactive calls. No cut-off for these calls is given here.

Sequence of Tyrosine 3-monooxygenase (Rattus norvegicus) (P04177 whole entry): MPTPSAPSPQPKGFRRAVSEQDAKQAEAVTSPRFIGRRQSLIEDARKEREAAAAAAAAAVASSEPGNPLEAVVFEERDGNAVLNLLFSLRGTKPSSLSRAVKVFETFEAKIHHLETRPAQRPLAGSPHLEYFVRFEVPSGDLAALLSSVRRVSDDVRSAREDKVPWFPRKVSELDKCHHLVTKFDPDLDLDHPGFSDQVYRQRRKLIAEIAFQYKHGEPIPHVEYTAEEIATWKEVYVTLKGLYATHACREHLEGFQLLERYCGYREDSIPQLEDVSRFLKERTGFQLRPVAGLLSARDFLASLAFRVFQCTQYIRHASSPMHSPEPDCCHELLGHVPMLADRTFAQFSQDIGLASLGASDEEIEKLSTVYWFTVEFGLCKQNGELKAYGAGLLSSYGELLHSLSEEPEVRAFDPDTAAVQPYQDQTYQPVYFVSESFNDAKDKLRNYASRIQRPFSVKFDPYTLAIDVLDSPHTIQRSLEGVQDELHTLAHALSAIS

One may read the pKa as the pH at which an ionisable group is half protonated. A high value points to a weaker acid or stronger base. As usually defined, the inhibition is how much of the control response was suppressed. A high value points to a response far below the control. What is called logD is the decadic logarithm of the distribution of all forms, ionised or not, between an organic phase and buffer at a given pH. Read a low logD as lower lipophilicity. As a reminder, the EC50 is the concentration needed to bring the measured effect to its halfway point. `CC(C)CNC(=O)CNC(=O)c1nccc(O)c1O.Cl` showed a pKa in data set [1] of 6.2. Besides, the inhibition came to 70% in the data set on Glycine max [2] and 9.3% with Glycine max [3]. Also, the pH-dependent lipophilicity (logD) in data set [4] is -0.33. In data set [5], this compound returned an Activity of 20.6. In addition, the midpoint of the response in data set [6], the EC50, lay at 44 µM.
Take `CNC(=O)[C@H](Cc1ccccc1)NC(=O)c1nccc(O)c1O.Cl`: the pKa in data set [1] is 6.1. Also, the result in data set [7] was Active. The inhibition with Glycine max [2] was found to be 71%; with Glycine max [3] it was 27.6%. The compound also yielded a logD in data set [4] of -0.11. The Activity in data set [5] was found to be 21.4. In data set [6], this compound had an EC50 of 25 µM.
`CNC(=O)[C@H](C)NC(=O)c1nccc(O)c1O.Cl` came in with a pKa in data set [1] of 6. In addition, the result in data set [7] was inactive. For the same compound, the figures for the inhibition in the data set with Glycine max [2] and in the data set on Glycine max [3] were 61% and 2.7%, respectively. Also, the pH-dependent lipophilicity (logD) in data set [4] is -1.1. Further, the Activity in data set [5] was found to be 19.1. Moreover, in data set [6], the concentration for a half-maximal effect (EC50) was found to be 66 µM.
For the compound `C[C@H](NC(=O)c1nccc(O)c1O)C(=O)NCc1ccccc1.Cl`, the pKa in data set [1] amounted to 6. Also, in data set [7], the outcome was inactive. Besides, the inhibition is 54% in the data set with Glycine max [2] and 3.3% in the data set on Glycine max [3]. Moreover, in the data set with Cortical neurone, the result was Active. This compound also came in with a logD in data set [4] of 0.03. For the same compound, in data set [5], the Activity was 18.9. Moreover, it took 80 µM to reach a half-maximal effect in data set [6] (EC50).
Compound `CC(C)CNC(=O)[C@H](Cc1ccccc1)NC(=O)c1nccc(O)c1O.Cl` gave a pKa in data set [1] of 6. In data set [7], the result was Active. Besides, the inhibition was found to be 81% in the data set with Glycine max [2] and 46.5% with Glycine max [3]. The pH-dependent lipophilicity (logD) in data set [4] came out at 0.39. The compound also had an Activity in data set [5] of 20.4. For the same compound, in data set [6], the EC50 amounted to 13 µM.
As for `Cl.O=C(N[C@@H](Cc1ccccc1)C(=O)NCc1ccccc1)c1nccc(O)c1O`, in data set [1], the pKa is 6. For the same compound, in data set [7], the outcome was Active. Also, the inhibition in the data set with Glycine max [2] stood at 60%; in the data set with Glycine max [3] it was 30.2%. In addition, in data set [4], the logD was 0.9. In data set [5], the Activity was found to be 21.5. The compound further came in with a concentration giving a half-maximal response (EC50) in data set [6] of 52 µM.
In turn, `CNC(=O)CNC(=O)c1nccc(O)c1O.Cl` yielded a pKa in data set [1] of 6.3. The figures for the inhibition with Glycine max [2] and in the data set on Glycine max [3] were 68% and 19.3%, respectively. This compound came in with a logD in data set [4] of -1.42. For the same compound, the Activity in data set [5] is 20.8. Also, the EC50 in data set [6] was found to be 56 µM.
Take `CCc1c(O)c(=O)ccn1CC`: the inhibition came out at 87.4% in the data set on Glycine max [2] and 43% in the data set on Glycine max [3]. It took 11 µM to reach a half-maximal effect in data set [6] (EC50).
Consider `Cc1c(O)c(=O)ccn1C` [DEFERIPRONE], for which the inhibition with Glycine max [2] amounted to 58%. Besides, the 50% effective concentration (EC50) in data set [6] was 64 µM.
With `CC(C)CNC(=O)[C@H](C)NC(=O)c1nccc(O)c1O.Cl`, the pKa in data set [1] was determined as 6. Further, the inhibition in the data set on Glycine max [2] turned out to be 71%; with Glycine max [3], 15.3%. The compound further showed a logD in data set [4] of -0.08. The same compound displayed an Activity in data set [5] of 19.2. In data set [6], it took 37 µM to reach a half-maximal effect (EC50).
As for `Cl.O=C(CNC(=O)c1nccc(O)c1O)NCc1ccccc1`, the pKa in data set [1] turned out to be 6.2. The results for the inhibition in the data set on Glycine max [2] and in the data set with Glycine max [3] were 62% and 8.3%, respectively. The compound also came in with a logD in data set [4] of 0.01. The compound further returned an Activity in data set [5] of 19.1. This compound showed an EC50 in data set [6] of 54 µM.
